In ChEMBL document CHEMBL1255425, “Mutant APH(2'')-IIa enzymes with increased activity against amikacin and isepamicin” (2010):
≈ marks a conversion by molar mass, not a printed value.

Key:
[1] = Activity of Aminoglycoside […] 2a using ATP/GTP as second substrate by spectrophotometric assay
Summary of the method: (§1)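 Enzymes were expressed in E. coli BL21(DE3) and affinity-purified: gentamicin column for wild type and N196D/D268N, kanamycin column for R92H/D268N. Activity was read by continuous PK/LDH-coupled NADH assay in 100 mM HEPES pH 7.5, 10 mM MgCl2, 20 mM KCl, 2 mM PEP, 140 μM NADH, with 5 to 10 nM enzyme. ATP/GTP was varied with kanamycin A fixed at 10 μM. Values came from nonlinear Michaelis-Menten fits.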

[2] = Activity of Aminoglycoside […] 2a R92H/D268N mutant using ATP/GTP as second substrate by spectrophotometric assay; summary of the method: as §1
[3] = Ratio of Kcat to Km for Aminoglycoside […] 2a N196D/D268N mutant using ATP/GTP as second substrate by spectrophotometric assay; summary of the method: as §1
[4] = Ratio of Kcat to Km for Aminoglycoside […] 2a R92H/D268N mutant using ATP/GTP as second substrate by spectrophotometric assay; summary of the method: as §1
[5] = Ratio of Kcat to Km for Aminoglycoside […] 2a using ATP/GTP as second substrate by spectrophotometric assay; summary of the method: as §1
[6] = Activity of Aminoglycoside […] 2a N196D/D268N mutant using ATP/GTP as second substrate by spectrophotometric assay; summary of the method: as §1
Escherichia coli [7] = test: Antibacterial activity against Escherichia coli JM83 harboring pHF022 containing aminoglycoside 2''-2a phosphotransferase N196D/D268N mutant by broth microdilution method; assay type: functional
Summary of the method: (§2)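 MICs by CLSI broth microdilution in Mueller-Hinton II broth; inoculum 5 × 10^5 CFU/ml; plates read after 20 h at 35°C. Host E. coli JM83 carrying pHF022 (empty or with cloned wild-type or mutant aph(2″)-IIa gene between NdeI and HindIII). Values are averages of at least three independent experiments.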

Escherichia coli [8] = test: Antibacterial activity against Escherichia coli JM83 harboring empty pHF022 vector by broth microdilution method; assay type: functional; summary of the method: as §2
Escherichia coli [9] = test: Antibacterial activity against Escherichia coli JM83 harboring pHF022 containing aminoglycoside 2''-2a phosphotransferase R92H/D268N mutant by broth microdilution method; assay type: functional; summary of the method: as §2
Escherichia coli [10] = test: Antibacterial activity against Escherichia coli JM83 harboring pHF022 containing aminoglycoside 2''-2a phosphotransferase R92H mutant by broth microdilution method; assay type: functional; summary of the method: as §2
Escherichia coli [11] = test: Antibacterial activity against Escherichia coli JM83 producing aminoglycoside 2''-2a phosphotransferase by broth microdilution method; assay type: functional; summary of the method: as §2
Escherichia coli [12] = test: Antibacterial activity against Escherichia coli JM83 harboring pHF022 containing aminoglycoside 2''-2a N196D mutant by broth microdilution method; assay type: functional; summary of the method: as §2
Escherichia coli [13] = test: Antibacterial activity against Escherichia coli JM83 harboring pHF022 containing aminoglycoside 2''-2a D268N mutant by broth microdilution method; assay type: functional; summary of the method: as §2

Nc1ncnc2c1ncn2[C@@H]1O[C@H](COP(=O)(O)OP(=O)(O)OP(=O)(O)O)[C@@H](O)[C@H]1O
Km [1]: 16.3 µM | kcat [1]: 43.3 s⁻¹ | Km [2]: 29.5 µM | kcat [2]: 21.4 s⁻¹ | kcat/Km [3]: 2.2 ×10⁶ /M/s | kcat/Km [4]: 7.2 ×10⁵ /M/s | kcat/Km [5]: 2.7 ×10⁶ /M/s | Km [6]: 5.6 µM | kcat [6]: 12.1 s⁻¹

Nc1nc(=O)c2ncn([C@@H]3O[C@H](COP(=O)(O)OP(=O)(O)OP(=O)(O)O)[C@@H](O)C3O)c2[nH]1 (single isomer, unassigned)
Km [1]: 70 µM | kcat [1]: 9.4 s⁻¹ | Km [2]: 28.2 µM | kcat [2]: 8.9 s⁻¹ | kcat/Km [3]: 6.5 ×10⁵ /M/s | kcat/Km [4]: 3.2 ×10⁵ /M/s | kcat/Km [5]: 1.3 ×10⁵ /M/s | Km [6]: 16.2 µM | kcat [6]: 10.6 s⁻¹

CN[C@@H]1[C@@H](O)[C@@H](O[C@@H]2[C@@H](O)[C@H](O[C@H]3O[C@H](C(C)O)[C@@H](O)[C@H](O)[C@H]3N)[C@@H](N)C[C@H]2N)OC[C@]1(C)O (single isomer, unassigned) [GENETICIN]
MIC (Escherichia coli [7]): 512 µg/mL (≈ 1030 µM) | MIC (Escherichia coli [8]): 2 µg/mL (≈ 4.03 µM) | MIC (Escherichia coli [9]): 512 µg/mL (≈ 1030 µM) | MIC (Escherichia coli [10]): 512 µg/mL (≈ 1030 µM) | MIC (Escherichia coli [11]): 512 µg/mL (≈ 1030 µM) | MIC (Escherichia coli [12]): 512 µg/mL (≈ 1030 µM) | MIC (Escherichia coli [13]): 512 µg/mL (≈ 1030 µM)

NCC[C@H](O)C(=O)N[C@@H]1C[C@H](N)[C@@H](O[C@H]2O[C@H](CN)[C@@H](O)[C@H](O)[C@H]2O)[C@H](O)[C@H]1O[C@H]1O[C@H](CO)[C@@H](O)[C@H](N)[C@H]1O [AMIKACIN]
Km [1]: 62.9 µM | kcat [1]: 8.3 s⁻¹ | Km [2]: 23.7 µM | kcat [2]: 22.3 s⁻¹ | MIC (Escherichia coli [7]): 16 µg/mL (≈ 27.3 µM) | MIC (Escherichia coli [8]): 2 µg/mL (≈ 3.42 µM) | kcat/Km [3]: 1 ×10⁶ /M/s | MIC (Escherichia coli [9]): 16 µg/mL (≈ 27.3 µM) | kcat/Km [4]: 9.4 ×10⁵ /M/s | kcat/Km [5]: 1.3 ×10⁵ /M/s | MIC (Escherichia coli [10]): 2 µg/mL (≈ 3.42 µM) | MIC (Escherichia coli [11]): 2 µg/mL (≈ 3.42 µM) | MIC (Escherichia coli [12]): 2 µg/mL (≈ 3.42 µM) | MIC (Escherichia coli [13]): 2 µg/mL (≈ 3.42 µM) | Km [6]: 13.5 µM | kcat [6]: 13.8 s⁻¹

NC[C@H]1O[C@H](O[C@H]2[C@H](O)[C@@H](O[C@H]3O[C@H](CO)[C@@H](O)[C@H](N)[C@H]3O)[C@H](N)C[C@@H]2N)[C@H](N)[C@@H](O)[C@@H]1O [BEKANAMYCIN]
MIC (Escherichia coli [7]): 64 µg/mL (≈ 132 µM) | MIC (Escherichia coli [8]): 1 µg/mL (≈ 2.07 µM) | MIC (Escherichia coli [9]): 64 µg/mL (≈ 132 µM) | MIC (Escherichia coli [10]): 64 µg/mL (≈ 132 µM) | MIC (Escherichia coli [11]): 64 µg/mL (≈ 132 µM) | MIC (Escherichia coli [12]): 64 µg/mL (≈ 132 µM) | MIC (Escherichia coli [13]): 64 µg/mL (≈ 132 µM)

NC[C@@H]1CC[C@@H](N)[C@@H](O[C@H]2[C@H](O)[C@@H](O[C@H]3O[C@H](CO)[C@@H](O)[C@H](N)[C@H]3O)[C@H](N)C[C@@H]2N)O1 [DIBEKACIN]
Km [1]: 1.2 µM | kcat [1]: 17.1 s⁻¹ | Km [2]: 1.2 µM | kcat [2]: 27.5 s⁻¹ | MIC (Escherichia coli [7]): 64 µg/mL (≈ 142 µM) | MIC (Escherichia coli [8]): 0.5 µg/mL (≈ 1.11 µM) | kcat/Km [3]: > 1.7 ×10⁷ /M/s | MIC (Escherichia coli [9]): 64 µg/mL (≈ 142 µM) | kcat/Km [4]: 2.3 ×10⁷ /M/s | kcat/Km [5]: 1.4 ×10⁷ /M/s | MIC (Escherichia coli [10]): 64 µg/mL (≈ 142 µM) | MIC (Escherichia coli [11]): 64 µg/mL (≈ 142 µM) | MIC (Escherichia coli [12]): 64 µg/mL (≈ 142 µM) | MIC (Escherichia coli [13]): 32 µg/mL (≈ 70.9 µM) | Km [6]: < 1 µM | kcat [6]: 16.9 s⁻¹

CN[C@@H]1[C@@H](O)[C@@H](O[C@@H]2[C@@H](O)[C@H](O[C@H]3O[C@H](CN)[C@@H](O)[C@H](O)[C@H]3O)[C@@H](N)C[C@H]2NC(=O)[C@@H](O)CN)OC[C@]1(C)O [ISEPAMICIN]
Km [1]: 13.5 µM | kcat [1]: 5.7 s⁻¹ | Km [2]: 1.2 µM | kcat [2]: 2.8 s⁻¹ | MIC (Escherichia coli [7]): 16 µg/mL (≈ 28.1 µM) | MIC (Escherichia coli [8]): 2 µg/mL (≈ 3.51 µM) | kcat/Km [3]: 2 ×10⁶ /M/s | MIC (Escherichia coli [9]): 16 µg/mL (≈ 28.1 µM) | kcat/Km [4]: 2.3 ×10⁶ /M/s | kcat/Km [5]: 4.4 ×10⁵ /M/s | MIC (Escherichia coli [10]): 4 µg/mL (≈ 7.02 µM) | MIC (Escherichia coli [11]): 2 µg/mL (≈ 3.51 µM) | MIC (Escherichia coli [12]): 2 µg/mL (≈ 3.51 µM) | MIC (Escherichia coli [13]): 2 µg/mL (≈ 3.51 µM) | Km [6]: 2 µM | kcat [6]: 4.1 s⁻¹

NC[C@@H]1O[C@@H](O[C@H]2[C@H](O)[C@@H](O[C@H]3O[C@H](CO)[C@@H](O)[C@H](N)[C@H]3O)[C@H](N)C[C@@H]2N)[C@@H](O)[C@H](O)[C@H]1O [KANAMYCIN A]
Km [1]: 2.1 µM | kcat [1]: 45.1 s⁻¹ | Km [2]: < 1 µM | kcat [2]: 20.5 s⁻¹ | MIC (Escherichia coli [7]): 256 µg/mL (≈ 528 µM) | MIC (Escherichia coli [8]): 2 µg/mL (≈ 4.13 µM) | kcat/Km [3]: > 1.4 ×10⁷ /M/s | MIC (Escherichia coli [9]): 256 µg/mL (≈ 528 µM) | kcat/Km [4]: > 2 ×10⁷ /M/s | kcat/Km [5]: 2.2 ×10⁷ /M/s | MIC (Escherichia coli [10]): 256 µg/mL (≈ 528 µM) | MIC (Escherichia coli [11]): 256 µg/mL (≈ 528 µM) | MIC (Escherichia coli [12]): 256 µg/mL (≈ 528 µM) | MIC (Escherichia coli [13]): 256 µg/mL (≈ 528 µM) | Km [6]: < 1 µM | kcat [6]: 13.8 s⁻¹

CCN[C@@H]1C[C@H](N)[C@@H](O[C@H]2OC(CN)=CC[C@H]2N)[C@H](O)[C@H]1O[C@H]1OC[C@](C)(O)[C@H](NC)[C@H]1O [NETILMICIN]
MIC (Escherichia coli [7]): 8 µg/mL (≈ 16.8 µM) | MIC (Escherichia coli [8]): 0.25 µg/mL (≈ 0.526 µM) | MIC (Escherichia coli [9]): 8 µg/mL (≈ 16.8 µM) | MIC (Escherichia coli [10]): 16 µg/mL (≈ 33.6 µM) | MIC (Escherichia coli [11]): 8 µg/mL (≈ 16.8 µM) | MIC (Escherichia coli [12]): 8 µg/mL (≈ 16.8 µM) | MIC (Escherichia coli [13]): 4 µg/mL (≈ 8.41 µM)

CN[C@@H]1[C@@H](O)[C@@H](O[C@@H]2[C@@H](O)[C@H](O[C@H]3OC(CN)=CC[C@H]3N)[C@@H](N)C[C@H]2N)OC[C@]1(C)O [SISOMICIN]
MIC (Escherichia coli [7]): 4 µg/mL (≈ 8.94 µM) | MIC (Escherichia coli [8]): 0.25 µg/mL (≈ 0.559 µM) | MIC (Escherichia coli [9]): 8 µg/mL (≈ 17.9 µM) | MIC (Escherichia coli [10]): 8 µg/mL (≈ 17.9 µM) | MIC (Escherichia coli [11]): 8 µg/mL (≈ 17.9 µM) | MIC (Escherichia coli [12]): 8 µg/mL (≈ 17.9 µM) | MIC (Escherichia coli [13]): 4 µg/mL (≈ 8.94 µM)

NC[C@H]1O[C@H](O[C@H]2[C@H](O)[C@@H](O[C@H]3O[C@H](CO)[C@@H](O)[C@H](N)[C@H]3O)[C@H](N)C[C@@H]2N)[C@H](N)C[C@@H]1O [TOBRAMYCIN]
Km [1]: 1.5 µM | kcat [1]: 26.1 s⁻¹ | Km [2]: < 1 µM | kcat [2]: 26.7 s⁻¹ | MIC (Escherichia coli [7]): 64 µg/mL (≈ 137 µM) | MIC (Escherichia coli [8]): 1 µg/mL (≈ 2.14 µM) | kcat/Km [3]: > 1.7 ×10⁷ /M/s | MIC (Escherichia coli [9]): 64 µg/mL (≈ 137 µM) | kcat/Km [4]: > 2.7 ×10⁷ /M/s | kcat/Km [5]: 1.7 ×10⁷ /M/s | MIC (Escherichia coli [10]): 64 µg/mL (≈ 137 µM) | MIC (Escherichia coli [11]): 64 µg/mL (≈ 137 µM) | MIC (Escherichia coli [12]): 64 µg/mL (≈ 137 µM) | MIC (Escherichia coli [13]): 32 µg/mL (≈ 68.4 µM) | Km [6]: < 1 µM | kcat [6]: 16.6 s⁻¹

GENTAMICIN
MIC (Escherichia coli [7]): 16 µg/mL | MIC (Escherichia coli [8]): 0.25 µg/mL | MIC (Escherichia coli [9]): 16 µg/mL | MIC (Escherichia coli [10]): 16 µg/mL | MIC (Escherichia coli [11]): 16 µg/mL | MIC (Escherichia coli [12]): 16 µg/mL | MIC (Escherichia coli [13]): 16 µg/mL
